≈ marks a conversion by molar mass, not a printed value.
What was measured:
Assay type in all cases: functional
[1] = test system: Mycobacterium tuberculosis; experiment: Minimum Inhibitory Concentration against Mycobacterium tuberculosis ATCC 35801
Procedure, shortened: (§1)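 Broth macrodilution in tubes of modified Middlebrook 7H10 broth (agar and malachite green omitted) with 10% OADC and 0.05% Tween 80 at pH 5.8. Cultures were grown 3 days at 37 °C on a rotary shaker, then diluted with 7H10 broth to 1 Klett unit/mL. Stocks were made in water or DMSO and filter-sterilised; 2-fold serial dilutions were tested. Tubes shaken 7–10 days at 37 °C, with a drug-free control. MIC = lowest concentration (μg/mL) with no visible turbidity.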

Mycobacterium kansasii = experiment: Minimum Inhibitory Concentration against clinical isolates of Mycobacterium kansasii S
Procedure, shortened: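 Grown 3 days at 37 °C on a rotary shaker in modified Middlebrook 7H10 broth (agar and malachite green omitted) with 10% OADC and 0.05% Tween 80. Diluted to 1 Klett unit/mL. Tubes held serial 2-fold dilutions in 7H10 broth at pH 5.8, from stocks in water or DMSO, and were shaken at 37 °C for 7–10 days with a drug-free control. MIC was the lowest concentration with no visible turbidity.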

Mycobacterium avium [2] = experiment: Minimum Inhibitory Concentration in clinical isolates against Mycobacterium avium complex 101; procedure, shortened: as §1
Mycobacterium avium [3] = experiment: Minimum Inhibitory Concentration against clinical isolates of Mycobacterium avium complex ATCC 49601; procedure, shortened: as §1
[4] = test system: Mycobacterium tuberculosis; experiment: Minimum Inhibitory Concentration against Mycobacterium tuberculosis ATCC 27294; settings: Mycobacterium tuberculosis, ATCC 27294; read-out: MIC; procedure, shortened: as §1

| SMILES | MIC [1] [µg/mL] | MIC (Mycobacterium kansasii) [µg/mL] | MIC (Mycobacterium avium [2]) [µg/mL] | MIC (Mycobacterium avium [3]) [µg/mL] | MIC [4] [µg/mL] |
| --- | --- | --- | --- | --- | --- |
| CCCCCCOC(=O)c1cnc(F)cn1 | 4 (≈ 17.7 µM) | 8 (≈ 35.4 µM) | 64 (≈ 283 µM) | 64 (≈ 283 µM) | – |
| CCCCCCCC(C)(CCCCC)OC(=O)c1cnc(Cl)cn1 (stereo not given) | 4 (≈ 11.3 µM) | – | > 64 | > 64 | 2 (≈ 5.64 µM) |
| CCCOC(=O)c1cnc(C)cn1 | 4 (≈ 22.2 µM) | 8 (≈ 44.4 µM) | > 64 | > 64 | 2 (≈ 11.1 µM) |
| CCCCOC(=O)c1cnc(Cl)cn1 | 0.5 (≈ 2.33 µM) | < 1 | 64 (≈ 298 µM) | 128 (≈ 596 µM) | 0.25 (≈ 1.16 µM) |
| CCCCCCCCCCOC(=O)c1cnc(F)cn1 | 4 (≈ 14.2 µM) | 1 (≈ 3.54 µM) | 32 (≈ 113 µM) | 32 (≈ 113 µM) | 2 (≈ 7.08 µM) |
| COC(=O)c1cnccn1 | 16 (≈ 116 µM) | > 64 | – | > 256 | < 8 |
| CC(C)COC(=O)c1cnc(Cl)cn1 | 0.25 (≈ 1.16 µM) | < 1 | 64 (≈ 298 µM) | 64 (≈ 298 µM) | 2 (≈ 9.32 µM) |
| CCCCCCC(C)(C)OC(=O)c1cnc(Cl)cn1 | 4 (≈ 14 µM) | 1 (≈ 3.51 µM) | 64 (≈ 225 µM) | 64 (≈ 225 µM) | 0.25 (≈ 0.878 µM) |
| CCCCCCC(C)(CCCCCC)OC(=O)c1cnc(Cl)cn1 | 0.5 (≈ 1.41 µM) | 2 (≈ 5.64 µM) | > 64 | 16 (≈ 45.1 µM) | 0.25 (≈ 0.704 µM) |
| CCCCCCCCC(C)OC(=O)c1cnc(Cl)cn1 (stereo not given) | 0.5 (≈ 1.67 µM) | < 0.12 | 32 (≈ 107 µM) | 32 (≈ 107 µM) | 0.06 (≈ 0.201 µM) |
| CCCCCCCCCC(C)(C)OC(=O)c1cnc(Cl)cn1 | 1 (≈ 3.06 µM) | 0.5 (≈ 1.53 µM) | 256 (≈ 783 µM) | 256 (≈ 783 µM) | 8 (≈ 24.5 µM) |
| CCCCCC(C)(CCCCC)OC(=O)c1cnc(Cl)cn1 | 8 (≈ 24.5 µM) | 8 (≈ 24.5 µM) | 64 (≈ 196 µM) | 64 (≈ 196 µM) | 8 (≈ 24.5 µM) |
| COC(=O)c1cnc(C)cn1 | 8 (≈ 52.6 µM) | 32 (≈ 210 µM) | > 256 | > 256 | 16 (≈ 105 µM) |
| CCCCCCC(C)(CCCC)OC(=O)c1cnc(Cl)cn1 (stereo not given) | 8 (≈ 24.5 µM) | 4 (≈ 12.2 µM) | > 256 | – | 4 (≈ 12.2 µM) |
| CCCCCCCCC(CC)OC(=O)c1cnc(Cl)cn1 (stereo not given) | 0.25 (≈ 0.799 µM) | < 0.03 | 64 (≈ 205 µM) | 32 (≈ 102 µM) | 0.5 (≈ 1.6 µM) |
| O=C(OCc1ccccc1)c1cnccn1 | 1 (≈ 4.67 µM) | 1 (≈ 4.67 µM) | 64 (≈ 299 µM) | 64 (≈ 299 µM) | < 1 |
| CCCCCC(C)(CCCC)OC(=O)c1cnc(Cl)cn1 (stereo not given) | 8 (≈ 25.6 µM) | 16 (≈ 51.1 µM) | 256 (≈ 818 µM) | 256 (≈ 818 µM) | 4 (≈ 12.8 µM) |
| CCCCCCCCCCCOC(=O)c1cnc(Cl)cn1 | 0.5 (≈ 1.6 µM) | 0.06 (≈ 0.192 µM) | 16 (≈ 51.1 µM) | 8 (≈ 25.6 µM) | 0.25 (≈ 0.799 µM) |
| CCCCCCC(C)(CCCCC)OC(=O)c1cnc(Cl)cn1 (stereo not given) | 8 (≈ 23.5 µM) | 8 (≈ 23.5 µM) | > 64 | > 64 | 2 (≈ 5.87 µM) |
| COC(=O)c1cnc(F)cn1 | 8 (≈ 51.2 µM) | 8 (≈ 51.2 µM) | 64 (≈ 410 µM) | 64 (≈ 410 µM) | 4 (≈ 25.6 µM) |
| CC(C)(OC(=O)c1cnc(Cl)cn1)c1ccccc1 | 16 (≈ 57.8 µM) | 16 (≈ 57.8 µM) | – | – | 16 (≈ 57.8 µM) |
| CCCCCCCC(OC(=O)c1cnc(Cl)cn1)C(C)(C)C (stereo not given) | 2 (≈ 6.12 µM) | 0.25 (≈ 0.765 µM) | > 256 | – | 0.5 (≈ 1.53 µM) |
| O=C(OCc1ccc(Br)cc1)c1cnc(Cl)cn1 | 1 (≈ 3.05 µM) | 0.125 (≈ 0.382 µM) | 32 (≈ 97.7 µM) | 64 (≈ 195 µM) | 1 (≈ 3.05 µM) |

| SMILES | MIC [1] [µg/mL] | MIC (Mycobacterium kansasii) [µg/mL] | MIC (Mycobacterium avium [2]) [µg/mL] | MIC (Mycobacterium avium [3]) [µg/mL] | MIC [4] [µg/mL] |
| --- | --- | --- | --- | --- | --- |
| CCCCC(OC(=O)c1cnc(Cl)cn1)c1ccccc1 (stereo not given) | 2 (≈ 6.56 µM) | 1 (≈ 3.28 µM) | 128 (≈ 420 µM) | 64 (≈ 210 µM) | 4 (≈ 13.1 µM) |
| CCCCCCCCCCCCCCCOC(=O)c1cnccn1 | 0.12 (≈ 0.359 µM) | 1 (≈ 2.99 µM) | 32 (≈ 95.7 µM) | 8 (≈ 23.9 µM) | 0.06 (≈ 0.179 µM) |
| CC(C)(C)C(OC(=O)c1cnc(Cl)cn1)c1ccccc1 (stereo not given) | 4 (≈ 13.1 µM) | 2 (≈ 6.56 µM) | 128 (≈ 420 µM) | 256 (≈ 840 µM) | 4 (≈ 13.1 µM) |
| O=C(Oc1c(Br)cc(Br)cc1Br)c1cnccn1 | 32 (≈ 73.2 µM) | 64 (≈ 146 µM) | 128 (≈ 293 µM) | 128 (≈ 293 µM) | 32 (≈ 73.2 µM) |
| Cc1cc(C(C)(C)C)c(OC(=O)c2cnccn2)c(C(C)(C)C)c1 | – | > 16 | > 1020 | > 1020 | 128 (≈ 392 µM) |
| O=C(OC(c1ccccc1)c1ccccc1)c1cnc(Cl)cn1 | 16 (≈ 49.3 µM) | 8 (≈ 24.6 µM) | > 64 | > 64 | 16 (≈ 49.3 µM) |
| CCCCCCCCCCC(OC(=O)c1cnc(Cl)cn1)C(C)(C)C (stereo not given) | 8 (≈ 21.7 µM) | 4 (≈ 10.8 µM) | > 256 | 256 (≈ 694 µM) | 16 (≈ 43.4 µM) |
| CCCCCCCC(C)(CCCC)OC(=O)c1cnc(Cl)cn1 (stereo not given) | 8 (≈ 23.5 µM) | 16 (≈ 46.9 µM) | > 256 | > 256 | 4 (≈ 11.7 µM) |
| CCCCCOC(=O)c1cnc(Cl)cn1 | 0.25 (≈ 1.09 µM) | < 0.03 | 32 (≈ 140 µM) | 32 (≈ 140 µM) | 0.06 (≈ 0.262 µM) |
| CC(C)COC(=O)c1cnccn1 | 16 (≈ 88.8 µM) | > 64 | 256 (≈ 1420 µM) | – | < 8 |
| CCOC(=O)c1cnc(Cl)cn1 | 2 (≈ 10.7 µM) | 2 (≈ 10.7 µM) | 128 (≈ 686 µM) | 128 (≈ 686 µM) | 1 (≈ 5.36 µM) |
| CCCCCCC(C)OC(=O)c1cnc(Cl)cn1 (stereo not given) | 0.25 (≈ 0.923 µM) | < 0.015 | 8 (≈ 29.5 µM) | 16 (≈ 59.1 µM) | 0.06 (≈ 0.222 µM) |
| CCCCCCCCCC(C)OC(=O)c1cnc(Cl)cn1 (stereo not given) | 0.125 (≈ 0.4 µM) | 0.25 (≈ 0.799 µM) | 16 (≈ 51.1 µM) | 16 (≈ 51.1 µM) | 0.25 (≈ 0.799 µM) |
| CCCCCC(CC)OC(=O)c1cnc(C)cn1 (stereo not given) | 0.5 (≈ 2 µM) | 4 (≈ 16 µM) | 64 (≈ 256 µM) | 64 (≈ 256 µM) | 1 (≈ 3.99 µM) |
| O=C(OCc1ccccc1)c1cnc(Cl)cn1 | 0.5 (≈ 2.01 µM) | 1 (≈ 4.02 µM) | 8 (≈ 32.2 µM) | 4 (≈ 16.1 µM) | 1 (≈ 4.02 µM) |
| CC(C)(C)OC(=O)c1cnc(Cl)cn1 | 0.5 (≈ 2.33 µM) | < 1 | 128 (≈ 596 µM) | 128 (≈ 596 µM) | 0.25 (≈ 1.16 µM) |
| O=C(Oc1cccc2ccccc12)c1cnccn1 | – | > 16 | 128 (≈ 511 µM) | 64 (≈ 256 µM) | 8 (≈ 32 µM) |
| O=C(OCCc1ccccc1)c1cnc(Cl)cn1 | 1 (≈ 3.81 µM) | 0.25 (≈ 0.952 µM) | 32 (≈ 122 µM) | 8 (≈ 30.5 µM) | 1 (≈ 3.81 µM) |
| CC(OC(=O)c1cnc(Cl)cn1)c1ccc(Br)cc1 (stereo not given) | 8 (≈ 23.4 µM) | 0.25 (≈ 0.732 µM) | 32 (≈ 93.7 µM) | 16 (≈ 46.8 µM) | 2 (≈ 5.85 µM) |
| CCCOC(=O)c1cnc(Cl)cn1 | < 0.03 | 0.25 (≈ 1.25 µM) | 16 (≈ 79.8 µM) | 16 (≈ 79.8 µM) | 0.06 (≈ 0.299 µM) |
| CCCCCCCOC(=O)c1cnc(Cl)cn1 | < 0.03 | < 0.03 | 8 (≈ 31.2 µM) | 16 (≈ 62.3 µM) | 0.06 (≈ 0.234 µM) |
| CCC(C)(CC)OC(=O)c1cnc(Cl)cn1 | 8 (≈ 33 µM) | 2 (≈ 8.24 µM) | > 256 | 256 (≈ 1050 µM) | 8 (≈ 33 µM) |
| CCCCCCOC(=O)c1cnc(Cl)cn1 | 0.125 (≈ 0.515 µM) | 0.015 (≈ 0.0618 µM) | 32 (≈ 132 µM) | 16 (≈ 65.9 µM) | 0.125 (≈ 0.515 µM) |

— ChEMBL document CHEMBL1128446, “Pyrazinoic acid esters with broad spectrum in vitro antimycobacterial activity” (1995)
